Active and inactive are the calls of the source. No cut-off for these calls is given here.
What was measured:
[1] = biological target: T1, Proteasome Macropain subunit MB1 (Homo sapiens, UniProt P28074); assay: Inhibition of chymotrypsin-like activity of human 20S proteasome beta 5 subunit assessed as hydrolysis of succinyl-LLVY-AMC fluorogenic substrate measured for 1 hr by fluorometric analysis
T1 sequence (P28074 whole entry): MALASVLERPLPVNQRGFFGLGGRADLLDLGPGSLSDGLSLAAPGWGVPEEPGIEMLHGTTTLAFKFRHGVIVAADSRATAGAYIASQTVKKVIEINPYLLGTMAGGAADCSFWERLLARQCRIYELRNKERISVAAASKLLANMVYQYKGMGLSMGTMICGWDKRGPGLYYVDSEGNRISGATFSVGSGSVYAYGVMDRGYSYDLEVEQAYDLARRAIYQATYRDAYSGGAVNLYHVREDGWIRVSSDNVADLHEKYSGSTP
Procedure, shortened: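 Purified human 20S proteasome (0.1 µg) incubated at 37 °C with 50 µM succinyl-LLVY-AMC (CT-L) or 20 µM Z-LLE-AMC (PGPH) and compound at 0.01–10 µM in 25 mM HEPES, 0.5 mM EDTA, 0.03% SDS. IC50 taken from inhibition curve; means of three experiments.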

[2] = Cytotoxicity against ER-negative HEK293 cells after 48 hrs by MTT assay; type: cell-based; details: human
Procedure, shortened: (§1)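 HEK293 (DMEM) or HL-60 (IMDM) cells, each with 10% FBS plus penicillin/streptomycin, seeded 5×10^3 cells/well in duplicate. Exposed 48 h to compound at […]. MTT reduction read as 560/750 nm absorbance ratio after HCl/2-propanol extraction. CyT50 from inhibition curve; means of triplicate.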

HL-60 = assay: Cytotoxicity against […] human HL60 cells after 48 hrs by MTT assay; type: functional; details: HL-60, 48 h; procedure, shortened: as §1
HeLa = assay: Induction of apoptosis in human HeLa cells assessed as PARP cleavage at 1 to 60 uM after 24 hrs by Western blotting analysis; type: functional, cell-based
Procedure, shortened: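 HeLa cells seeded 4×10^5 cells/well, incubated 24 h with varying compound concentrations; PARP cleavage detected in lysates by Western blotting.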

[3] = biological target: Proteasome Macropain subunit (Homo sapiens) (UniProt P49721); assay: Inhibition of biotin-labeled belactosin A binding to human 20S proteasome beta 2 subunit at 1 to 100 uM preincubated for 1 hr followed by biotin-labeled belactosin A treatment measured after 1 hr by Western blotting analysis
Procedure, shortened: (§2)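 Purified human 20S proteasomes preincubated with varying inhibitor concentrations 1 h at 37 °C, then biotin-belactosin A added at 1 μM for a further 1 h. Proteins separated by SDS-PAGE, blotted to PVDF, blocked with 5% skim milk; biotin-labeled subunits detected with streptavidin-HRP and ECL. MG132 used as control.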

[4] = biological target: T2, Proteasome component C5 (Homo sapiens) (UniProt P20618); assay: Inhibition of biotin-labeled belactosin A binding to human 20S proteasome beta 1 subunit at 1 to 100 uM preincubated for 1 hr followed by biotin-labeled belactosin A treatment measured after 1 hr by Western blotting analysis; procedure, shortened: as §2
T2 sequence (whole entry): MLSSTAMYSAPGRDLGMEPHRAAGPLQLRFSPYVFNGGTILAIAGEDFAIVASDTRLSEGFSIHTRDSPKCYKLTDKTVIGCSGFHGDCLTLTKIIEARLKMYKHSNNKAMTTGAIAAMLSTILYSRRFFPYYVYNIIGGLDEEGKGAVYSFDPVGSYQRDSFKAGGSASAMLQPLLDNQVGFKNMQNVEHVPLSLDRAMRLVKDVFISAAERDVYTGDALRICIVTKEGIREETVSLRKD

Homo sapiens [5] = species on record: Homo sapiens; assay: Inhibition of calpain (unknown origin) at >10 uM
Homo sapiens [6] = species on record: Homo sapiens; assay: Inhibition of cathepsin (unknown origin) at >10 uM

Sequence of Proteasome Macropain subunit (Homo sapiens) (P49721 whole entry): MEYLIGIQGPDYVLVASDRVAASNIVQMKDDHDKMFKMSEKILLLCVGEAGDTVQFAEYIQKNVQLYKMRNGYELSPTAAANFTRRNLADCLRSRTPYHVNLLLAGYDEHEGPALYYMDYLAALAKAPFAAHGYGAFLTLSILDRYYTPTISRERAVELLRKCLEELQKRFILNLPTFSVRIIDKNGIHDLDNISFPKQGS

| SMILES | IC50 [1] [µM] | CC50 at 48 h [2] [µM] | CC50 (HL-60) [µM] | Activity (HeLa) | inhibition [3] | inhibition [4] | inhibition (Homo sapiens [5]) | inhibition (Homo sapiens [6]) |
| --- | --- | --- | --- | --- | --- | --- | --- | --- |
| CCCC(=C(c1ccc(OCCN2CCCCCC2)cc1)c1ccc(OCCN2CCCCCC2)cc1)c1ccccc1 | 1.37 | 26.8 | 4.3 | – | – | – | – | – |
| CCCCCCC(CCCCCC)=C(c1ccc(OCCN2CCCCCC2)cc1)c1ccc(OCCN2CCCCCC2)cc1 | > 10 | > 30 | > 30 | – | – | – | – | – |
| c1ccc(Cc2ccc(OCCN3CCCCCC3)cc2)cc1 | > 10 | 27 | > 30 | inactive | Active | Active | – | – |
| CCCC(CCC)=C(c1ccc(OCCN2CCCCCC2)cc1)c1ccc(OCCN2CCCCCC2)cc1 | 3.38 | > 30 | > 30 | – | – | – | – | – |
| CC(C)(c1ccc(OCCN2CCCCCC2)cc1)c1ccc(OCCN2CCCCCC2)cc1 | 0.75 | 7.61 | 17.6 | – | – | – | – | – |
| CCC(=C(c1ccc(OCCN2CCCCC2)cc1)c1ccc(OCCN2CCCCC2)cc1)c1ccccc1 | > 10 | – | – | – | – | – | inactive | inactive |
| CC(c1ccc(OCCN2CCCCCC2)cc1)c1ccc(OCCN2CCCCCC2)cc1 | 0.8 | 8.12 | 21.4 | – | – | – | – | – |
| CCC(=C(c1ccc(OCCN(C)C)cc1)c1ccc(OCCN(C)C)cc1)c1ccccc1 | 3.36 | – | – | – | – | – | inactive | inactive |
| c1ccc(C(=C(c2ccc(OCCN3CCCCCC3)cc2)c2ccc(OCCN3CCCCCC3)cc2)C2CCCCC2)cc1 | > 10 | > 30 | > 30 | – | – | – | – | – |
| CCCCCC(CCCCC)=C(c1ccc(OCCN2CCCCCC2)cc1)c1ccc(OCCN2CCCCCC2)cc1 | > 10 | 14.5 | > 30 | – | – | – | – | – |
| CC(O)(c1ccc(OCCN2CCCCCC2)cc1)c1ccc(OCCN2CCCCCC2)cc1 | 1.66 | 22.7 | 7.06 | – | – | – | – | – |
| CCC(=C(c1ccc(OCCCN(C)C)cc1)c1ccc(OCCCN(C)C)cc1)c1ccccc1 | > 10 | – | – | – | – | – | inactive | inactive |
| CCC=C(c1ccc(OCCN2CCCCCC2)cc1)c1ccc(OCCN2CCCCCC2)cc1 | 1.46 | 26.7 | 22.6 | – | – | – | – | – |
| c1cc(C2(c3ccc(OCCN4CCCCCC4)cc3)CCCCC2)ccc1OCCN1CCCCCC1 | 1.94 | 17.5 | > 30 | – | – | – | – | – |
| c1cc(C(=C2CCCCC2)c2ccc(OCCN3CCCCCC3)cc2)ccc1OCCN1CCCCCC1 | 2.19 | 12.5 | 11.7 | – | – | – | – | – |

Reference: ChEMBL document CHEMBL3098012, “A novel tamoxifen derivative, ridaifen-F, is a nonpeptidic small-molecule proteasome inhibitor” (Eur J Med Chem, 2014)
